The results in this text go back to ChEMBL document CHEMBL1132336, “Synthesis, evaluation, and comparative molecular field analysis of 1-phenyl-3-amino-1,2,3,4-tetrahydronaphthalenes as ligands for histamine H(1) receptors” (J Med Chem, 1999).

Molecules are shown by their SMILES. Bounds are passed on as bounds.

Chain of Histamine H1 receptor (Cavia porcellus) (P31389 whole entry): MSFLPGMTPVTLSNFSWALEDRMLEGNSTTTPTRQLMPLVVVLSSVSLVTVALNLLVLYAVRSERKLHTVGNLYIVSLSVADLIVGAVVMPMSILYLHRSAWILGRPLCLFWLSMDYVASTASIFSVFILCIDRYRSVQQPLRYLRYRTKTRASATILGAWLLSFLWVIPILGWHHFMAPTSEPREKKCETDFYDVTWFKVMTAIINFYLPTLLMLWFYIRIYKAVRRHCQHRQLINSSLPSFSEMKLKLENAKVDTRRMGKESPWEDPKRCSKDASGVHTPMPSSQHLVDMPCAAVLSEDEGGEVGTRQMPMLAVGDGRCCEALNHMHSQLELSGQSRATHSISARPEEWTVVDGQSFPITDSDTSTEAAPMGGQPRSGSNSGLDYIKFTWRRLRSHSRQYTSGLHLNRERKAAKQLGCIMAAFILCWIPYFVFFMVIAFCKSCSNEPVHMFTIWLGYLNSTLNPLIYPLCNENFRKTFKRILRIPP

The species named for one test is Cavia porcellus. As to the kind of experiment: Compound was tested for the displacement of [3H]mepyramine from Histamine H1 receptor by competition binding assay. The gist of the method: (§1)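 Membranes from guinea pig brain minus cerebellum (P2 fraction, pre-incubated 15 min at 25 °C, stored at –80 °C). Competition with 2 nM [3H]mepyramine in 50 mM Na+K+-phosphate pH 7.4, 1 h at 30 °C, triplicate tubes. Nonspecific binding defined with 20.0 μM triprolidine. Bound ligand collected on GF/B glass fibre filters, rinsed three times with cold buffer and counted by liquid scintillation.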
In general terms: Loss of bound radioactivity is the signal in a displacement assay; it reports binding, not function.
Regarding `CN(C)C1Cc2cc(O)c(O)cc2C(c2ccccc2)C1` (stereo in doubt; 12), the K0.5 worked out at 69 nM.
Compound `C=CCN1CC[C@@]2(C)c3cc(O)ccc3C[C@H]1[C@H]2C` came in with a K0.5 of 2000 nM.
On the same count and under the same terms, under `CN(C)C1Cc2ccccc2C(c2ccccc2)C1` (stereo in doubt; 1d) stands 111 nM.
The compound `CN(C)C1Cc2cc(O)c(O)cc2C(c2ccccc2)C1` (stereo in doubt; 13) yielded a K0.5 of 11.8 nM.
`CN(C)C1Cc2ccccc2C(C)(c2ccccc2)C1` (stereo in doubt; 15): the K0.5 was determined as 4.4 nM.
The compound `Cc1ccccc1C1CC(N(C)C)Cc2ccccc21` (configuration not stated) yielded a K0.5 of 12.7 nM.
Compound `CN(C)C1Cc2ccccc2C(c2ccccc2)C1` (stereo in doubt; 1b) had a K0.5 of 19.1 nM.
With `CC(C)(C)[C@]1(O)CCN2C[C@H]3c4ccccc4CCc4cccc(c43)[C@@H]2C1`, the K0.5 turned out to be 405 nM.
Compound `CN(C)C1Cc2ccccc2C(C)(c2ccccc2)C1` (stereo in doubt; 14) gave a K0.5 of 40 nM.
As to `CN(C)C1Cc2ccccc2C(c2ccccc2)C1` (stereo in doubt; 1a), the K0.5 was 1.07 nM.
`CN(C)C1Cc2ccccc2C(c2ccccc2)C1` (stereo in doubt; 1c): the K0.5 stood at 2.45 nM.
In turn, `CN(C)C1Cc2ccccc2C(c2ccccc2Cl)C1` (configuration not stated) showed a K0.5 of 42.7 nM.
`C[N+](C)(C)C1Cc2ccccc2C(c2ccccc2)C1` (stereo in doubt; 3) had a K0.5 of 120 nM.
For the compound `C[N+](C)(C)C1Cc2ccccc2C(c2ccccc2)C1` (stereo in doubt; 25), the K0.5 is 107 nM.
On the same count and under the same terms, under `CN(C)C1CCc2ccccc2C1c1ccccc1` (stereo in doubt; 8) stands greater than 2000 nM; under `Nc1ccc2c3c(cccc13)-c1ccccc1-2`, 4000 nM; under `Cc1ccc(C2CC(N(C)C)Cc3ccccc32)cc1` (configuration not stated), 5 nM.
The same measure, in the same setting: under `CN1[C@@H]2CC[C@H]1C[C@@H](OC(=O)C(CO)c1ccccc1)C2` (some centres not stated) stands 580 nM; under `CNC1Cc2ccccc2C(c2ccccc2)C1` (configuration not stated), 64 nM; under `CN(C)C1Cc2ccccc2C(c2ccc(Cl)cc2)C1` (configuration not stated), 4.4 nM.
Still for that read-out and setting: under `CN(C)c1ccc2c3c(cccc13)-c1ccccc1-2` stands 4000 nM; under `CCN(CC)C1Cc2ccccc2C(c2ccccc2)C1` (configuration not stated), 13.3 nM; under `CN(C)C1CCc2ccccc2C1` (configuration not stated), 75 nM.
For `CN(C)C1CCc2ccccc2C(c2ccccc2)C1` (stereo in doubt; 10), the K0.5 was found to be 217 nM.
For `CN(C)C1Cc2ccccc2C(c2ccc(F)cc2)C1` (configuration not stated), the K0.5 was found to be 2.3 nM.

A further test has as its target Histamine H1 receptor (Cavia porcellus) (UniProt P31389). As to the kind of experiment: Compound was tested for the displacement of [3H]mepyramine from Histamine H1 receptor by competition binding assay. In outline: as §1
As for `Cc1ccc(/C(=C\CN2CCCC2)c2ccccn2)cc1`, the K0.5 stood at 0.46 nM.
`CN(C)CC[C@@H](c1ccc(Cl)cc1)c1ccccn1` returned a K0.5 of 1.16 nM.
The compound `CN(C)CCOC(c1ccccc1)c1ccccc1` had a K0.5 of 6.1 nM.
Same read-out and setting: in the case of `CN(C)CC/C=C1/c2ccccc2COc2ccccc21` it was 0.16 nM; in that of `OC(CCCN1CCN(c2ncc(F)cn2)CC1)c1ccc(F)cc1` (configuration not stated), 548 nM.
Regarding `CN(C)C1Cc2cc(Cl)c(O)cc2C(c2ccccc2)C1` (stereo in doubt; 2), the K0.5 amounted to 1.47 nM.
Still for that read-out and setting: under `CN(C)CC[C@H](c1ccc(Cl)cc1)c1ccccn1` stands 61.6 nM.
